Assay results taken from ChEMBL document CHEMBL1221371, “Norterpenoids and related peroxides from the formosan marine sponge Negombata corticata” (J Nat Prod, 2010).

Key:
A549 = assay: Cytotoxicity against human A549 cells by MTT assay; format: functional, cell-based
In short: (§1)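 Human cancer cell lines were obtained from ATCC. Viability was read colorimetrically by MTT reduction, with doxorubicin as the positive control. IC50 values were derived in µM.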

MCF7 = assay: Cytotoxicity against human MCF7 cells by MTT assay; format: functional, cell-based; in short: as §1
HepG2 = assay: Cytotoxicity against human HepG2 cells by MTT assay; format: functional, cell-based; in short: as §1
[1] = Cytotoxicity against human Hep3B cells by MTT assay; format: functional, cell-based, Hep 3B2; in short: as §1
MDA-MB-231 = assay: Cytotoxicity against human MDA-MB-231 cells by MTT assay; format: functional, cell-based; in short: as §1

Compound	IC50 (A549) [µM]	IC50 (MCF7) [µM]	IC50 (HepG2) [µM]	IC50 [1] [µM]	IC50 (MDA-MB-231) [µM]
CC(=O)CCCC(C)(C)C(=O)CCC(C)=O	> 50	> 50	> 50	> 50	> 50
COC(=O)[C@@H](C)[C@@H]1CC[C@](C)(CCC(=O)C(C)(C)CCCC(C)=O)OO1 [DIACARPEROXIDE B]	11.9	11.9	11.9	11.9	11.9
COc1cccc2c1C(=O)c1c(O)c3c(c(O)c1C2=O)C[C@@](O)(C(=O)CO)C[C@@H]3O[C@H]1C[C@H](N)[C@H](O)[C@H](C)O1 [DOXORUBICIN]	–	–	0.19	0.14	0.24
C=C1CCCC(C)(C)C1CC[C@@]1(C)CC[C@H]([C@@H](C)C(=O)O)OO1 (stereo partly drawn) [NAPAPUIN B]	0.6	5.9	0.9	41.3	0.3
C=C1CCCC(C)(C)C1CC[C@@](C)(O)CC[C@@H](O)[C@@H](C)C(=O)OC (stereo partly drawn) [NEGOMBATODIOL]	> 50	> 50	> 50	> 50	> 50
C=C1CCCC(C)(C)C1CC[C@]1(C)CCC(=O)O1 (stereo partly drawn) [NEGOMBATOLACTONE]	> 50	> 50	> 50	> 50	> 50
C/C(=C\CC[C@]1(C)CC[C@H]([C@@H](C)C(=O)O)OO1)CCC12OC1(C)CCCC2(C)C (stereo partly drawn) [NEGOMBATOPEROXIDE A]	> 50	> 50	> 50	> 50	> 50
CC(=O)/C=C/C[C@]1(C)CC[C@H]([C@@H](C)C(=O)O)OO1 [NEGOMBATOPEROXIDE B]	> 50	> 50	> 50	> 50	> 50
C[C@@H](C(=O)O)[C@H]1CC[C@@](C)(C/C=C/C2(C)CCC(=O)O2)OO1 (stereo partly drawn) [NEGOMBATOPEROXIDE C/D]	> 50	> 50	> 50	> 50	> 50
C=C1CCCC(C)(C)C1CC[C@]1(C)CC[C@H]([C@@H](C)C(=O)OC)OO1 (stereo partly drawn) [NUAPAPUIN B]	5.38	38.5	2.9	23.7	3.5
